# Several values for one entry are separate records, joined by “and”; a condition that tells them apart may be missing. Equal entries are not always repeated.
# Legend:
# [1] = system: B16; test: Antitumor efficacy against B-16 tumor cell line, activity is expressed as […] survival time (MST) at the dose of 1.6 mg/kg.; assay type: functional, organism-based; set-up: dose 1.6 mg/kg; details: Mus musculus
# Procedure, shortened: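 Mice bearing B-16 tumor were dosed once daily on days 1–9. Read-out was median survival time in days, with T/C relative to control MST.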
# [2] = system: L1210; test: Antitumor efficacy against L1210 tumor cell line, activity is expressed as […] survival time (MST) at the dose of 10 mg/kg.; assay type: functional, organism-based; set-up: dose 10 mg/kg; details: Mus musculus
# Procedure, shortened: (§1)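 Murine L-1210 leukemia, ascitic form, with compound given on day 1 (a single ip dose on day 1 in mg/kg in one table). Activity was scored as median survival time in days, with T/C relative to untreated controls. A cisplatin positive control was run in each test.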
# [3] = system: L1210; test: Antitumor efficacy against L1210 tumor cell line, activity is expressed as […] survival time (MST) at the dose of 6 mg/kg.; assay type: functional, organism-based; set-up: dose 6 mg/kg; details: Mus musculus; procedure, shortened: as §1
# [4] = system: L1210; test: Antitumor efficacy against L1210 tumor cell line, activity is expressed as […] survival time (MST) at the dose of 8 mg/kg.; assay type: functional, organism-based; set-up: dose 8 mg/kg; details: Mus musculus; procedure, shortened: as §1
# [5] = system: M5076; test: Antitumor efficacy against M5076 tumor cell line, activity is expressed as […] survival time (MST) at the dose of 4.8 mg/kg.; assay type: functional, organism-based; set-up: dose 4.8 mg/kg; details: Mus musculus
# Procedure, shortened: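 M5076 tumor-bearing mice were dosed on days 1 and 4. Median survival time in days was recorded and T/C calculated against control MST.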
# [6] = system: M5076 (mouse); test: Antitumor efficacy against M5076 tumor cell line, activity is expressed as […] survival time (MST) at the dose of 4.8 mg/kg.
sequence,measurement,setting,value
CISPLATIN,MST,[1],213
same,Survival time as % of untreated control (T/C),[2],193 (2×) and 200 (2×) and 186
same,MST,[3],150
same,MST,[4],186 and 167 and 164
same,MST,[5],166
same,MST,[6],200
